Results gathered from unrelated publications.
Compare with care: the assays were run in different laboratories.
Target: Platelet-derived growth factor receptor beta (PDGFRB, Homo sapiens, UniProt P09619)

CCN(CC)c1ccc(C2=NNC(=O)CC2C)cc1[N+](=O)[O-] (centres unmarked)
remaining activity (enzyme activity, inhibitor; 10 µM): 6%

COc1cc2nccc(Oc3ccc(NC(=O)c4c5n(n(-c6ccc(F)cc6)c4=O)CCCC5)cc3)c2cc1OC
inhibition (enzyme activity, inhibitor; 0.1 µM): 6%

Cn1cc(Cl)c2c(Oc3c(F)cc(Nc4cc(Cl)nc(N)n4)cc3F)ccnc21
remaining binding (cell-free assay, competition with immobilised ligand; 0.1 µM): 96%

CC(C)(O)[C@H]1CC[C@H](Nc2ccc3ncc(-c4cccc(C(F)(F)F)c4)n3n2)CC1
remaining activity (enzyme activity, inhibitor; 1 µM): 81%

COc1cc2ncnc(Nc3ccc(Oc4ccccc4)cc3C)c2cc1OC
inhibition (enzyme activity, inhibitor; 1 µM): 2%

Cc1noc([C@H]2C[C@@H](c3ccc(C(F)(F)F)cc3)CN(C(=O)N3CCS(=O)(=O)C3)C2)n1
remaining binding (cell-free assay, competition with immobilised ligand; 1 µM): 100%

O=[N+]([O-])c1cccc2[nH]c(CNc3nc(N4CCOCC4)nc4c3ncn4-c3ccsc3)nc12
binding vs control (binding, competition with immobilised ligand; 10 µM): 8.2%

O=C1Nc2ccc(Cl)cc2C1=Cc1cc(Cl)c(O)c(Cl)c1
remaining signal (cell-free assay; 0.5 µM): 76.9%

CS(=O)(=O)N1CCCC(NC(=O)[C@H](CCC2CCCCC2)NC(=O)c2ccc(CNc3ncnc4c3nnn4-c3ccccc3)cc2)C1 (some centres unmarked)
remaining binding (cell-free assay, competition with immobilised ligand; 0.1 µM): 86%

Cc1[nH]c(/C=C2\C(=O)Nc3ccc(F)cc32)c(C)c1C(=O)N[C@H]1CCN(C(=O)N(C)C)C1
remaining activity (enzyme activity, inhibitor; 0.1 µM): 97%

CCCOc1ccc([C@H]2[C@H](C(=O)O)[C@@H](c3ccc4c(c3)OCO4)CN2CC(=O)Nc2c(CC)cccc2CC)cc1
remaining binding (cell-free assay, competition with immobilised ligand; 1 µM): 100%

CS(=O)(=O)Nc1cccc(-c2csc(NC(=O)CSc3nc4nccnc4c(=O)n3CCc3ccccc3)n2)c1
inhibition (enzyme activity, inhibitor; 10 µM): 7%

Cc1ccc(NC(=O)c2ccc(CN3CCN(C)CC3)cc2)cc1Nc1nccc(-c2cccnc2)n1
activity vs control (enzyme activity, inhibitor; 0.5 µM): 39.1%

O=C(Nc1cccnn1)N1CC(C/C=C/c2cncc(Oc3ccc(C(F)(F)F)cn3)n2)C1
remaining binding (cell-free assay, competition with immobilised ligand; 1 µM): 81%

CCCOc1ccc(OC)c(F)c1C(=O)c1ccc(C(=O)N[C@@H]2CNC[C@H]2NC(=O)c2ccc3[nH]ncc3c2)cc1
remaining activity (enzyme activity, inhibitor; 10 µM): 74%

Cc1ccc(NC(=O)c2ccc(C)c(C(F)(F)F)c2)cc1C#Cc1nn(C2CCC(O)CC2)c2ncnc(N)c12 (centres unmarked)
remaining signal (cell-free assay; 10 µM): 87%

O=c1c2ccccc2[nH]c(=S)n1CCN1CCC(=C(c2ccc(F)cc2)c2ccc(F)cc2)CC1
remaining activity (enzyme activity, inhibitor; 0.5 µM): 112%

C=CC(=O)Nc1cc(Nc2nccc(Nc3cc(Cl)c(F)cc3C(C)(C)O)n2)c(OC)cc1N1CC[C@@H](N(C)C)C1
inhibition (enzyme activity, inhibitor; 1 µM): -2%

Cn1nc(C(F)(F)F)cc1-c1cnc(N2CCc3cc(S(=O)(=O)Nc4c(F)cc(Cl)cc4F)cc(N4CCCC4=O)c32)nc1
remaining binding (cell-free assay, competition with immobilised ligand; 1 µM): 90%

CN(C)c1ccc(C=C2C(=O)Nc3ccccc32)cc1
remaining activity (enzyme activity, inhibitor; 0.5 µM): 85.8%

Cc1ccc(Nc2nccc(N(C)c3ccc4c(C)n(C)nc4c3)n2)cc1S(N)(=O)=O
inhibition (enzyme activity, inhibitor; 10 µM): 97%

CN(C)c1ncnc(-c2ccc3nc(Nc4cc(CN5CCN(C(=O)CC(F)(F)F)CC5)ccn4)[nH]c3c2)c1Cl
remaining binding (cell-free assay, competition with immobilised ligand; 1 µM): 100%

N#CCCc1ccc2c(c1)-c1[nH]c3ccc([N+](=O)[O-])cc3c1CC(=O)N2
remaining signal (cell-free assay; 0.5 µM): 83.9%

Nc1ncnc2occ(-c3ccc(NC(=O)Nc4cc(C(F)(F)F)ccc4F)cc3)c12
remaining activity (enzyme activity, inhibitor; 20 µM): 0%

Cc1sc(C(=O)NC2COC2)cc1-n1cc(NC(=O)Nc2c(F)cccc2Cl)cn1
remaining activity (enzyme activity, inhibitor; 10 µM): 97.9%

O=C1c2ccccc2-c2n[nH]c3cccc1c23
activity vs control (enzyme activity, inhibitor; 0.5 µM): 85.1%

Cc1ccc(C(=O)Nc2ccc(CN3CCN(C)CC3)c(C(F)(F)F)c2)cc1C#Cc1cnc2cccnn12
remaining activity (enzyme activity, inhibitor; 23.5 nM): 1.6%

Oc1ccc(-c2nc(-c3ccncc3)c(-c3ccc(F)cc3)[nH]2)cc1
remaining signal (cell-free assay; 0.5 µM): 104%

O=C(NCCCC1CCCCC1)c1ccc(CNC(=O)c2cnn(-c3ccccc3)c2C(F)(F)F)cc1
remaining binding (cell-free assay, competition with immobilised ligand; 0.1 µM): 100%
